Data: ChEMBL document CHEMBL3272100, “3-Aminotetrahydrocarbazoles as a new series of central nervous system agents” (1977)
Calls of active or inactive are those of the source.

tested on: Rattus norvegicus; test: Antipsychotic activity in po dosed Sprague-Dawley rat assessed as prevention of d-amphetamine-induced stereotyped behavior measured for 1 min after 90, 100, and 110 mins injection of amphetamine; format: functional
Summary of the method: (§1)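 Male Sprague-Dawley rats, 100-130 g, given compound orally at graded doses (free base), starting at 32 mg/kg, 4 h before d-amphetamine sulfate sc at 3.7 mg/kg (free base). One-minute observations at 90, 100 and 110 min. ED50 with confidence limits calculated.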

Row | Structure (SMILES) | ED50 [mg/kg]
1 | CN(C)CCCN1c2ccccc2Sc2ccc(Cl)cc21 [CHLORPROMAZINE] | 8.6
2 | CN(C)C1CCc2[nH]c3c(F)cc(F)cc3c2C1 (stereo not drawn) [FLUCINDOLE] | 1.4
3 | CN(C)C1CCc2[nH]c3ccccc3c2C1 (stereo not drawn) [CYCLINDOLE] | 10.3

tested on: Mus musculus; test: Antidepressant activity in Swiss-Webster mouse assessed as prevention of reserpine-induced ptosis at 10 to 50 mg/kg, ip; format: functional, organism-based

Row | Structure (SMILES) | Activity
4 | CN(C)CCCN1c2ccccc2CCc2ccccc21 | Active
5 | Cc1cccc2[nH]c3c(c12)CC(N(C)C)CC3 (stereo not drawn) | Active
6 | CN(C)C1CCc2[nH]c3ccccc3c2C1 (stereo not drawn) [CYCLINDOLE] | Active

tested on: Mus musculus; test: Antidepressant activity in Swiss-Webster mouse assessed as prevention of reserpine-induced ptosis at 50 mg/kg, ip; format: functional, organism-based; design: dose 50 mg/kg

Row | Structure (SMILES) | Activity
7 | c1ccc2c3c([nH]c2c1)CCC(N1CCCC1)C3 (stereo not drawn) | inactive
8 | CNC1CCc2[nH]c3c(F)cc(F)cc3c2C1 (stereo not drawn) | inactive
9 | CN(C)C1CCc2[nH]c3cc(F)ccc3c2C1 (stereo not drawn) | inactive
10 | Cc1cccc2c3c([nH]c12)CCC(N(C)C)C3 (stereo not drawn) | inactive
11 | C=CCn1c2c(c3ccccc31)CC(N(C)C)CC2 (stereo not drawn) | inactive
12 | CN(C)C1CCc2[nH]c3ccc(OCc4ccccc4)cc3c2C1 (stereo not drawn) | inactive
13 | CN(C)C1CCc2[nH]c3c(O)cccc3c2C1 (stereo not drawn) | inactive
14 | c1ccc(N2CCN(C3CCc4[nH]c5ccccc5c4C3)CC2)cc1 (stereo not drawn) | inactive
15 | Cc1cc(C)c2c3c([nH]c2c1)CCC(N(C)C)C3 (stereo not drawn) | Active
16 | CN(C)C1CCc2c(c3ccccc3n2CC(=O)O)C1 (stereo not drawn) | inactive
17 | CN(C)C1CCc2c(c3ccccc3n2CCC(=O)O)C1 (stereo not drawn) | inactive
18 | CCN(CC)CCNC1CCc2[nH]c3ccccc3c2C1 (stereo not drawn) | inactive
19 | CSc1cccc2c3c([nH]c12)CCC(N(C)C)C3 (stereo not drawn) | inactive
20 | CN(C)C1CCc2[nH]c3ccc(Oc4ccccc4)cc3c2C1 (stereo not drawn) | inactive
21 | CN(C(=O)c1ccccc1)C1CCc2[nH]c3c(F)cc(F)cc3c2C1 (stereo not drawn) | inactive
22 | CN(C)C1CCc2[nH]c3c(OCc4ccccc4)cccc3c2C1 (stereo not drawn) | inactive
23 | CN(C)C1CCc2[nH]c3ccc(C(=O)O)cc3c2C1 (stereo not drawn) | inactive
24 | CN(C)C1CCc2[nH]c3cc(O)ccc3c2C1 (stereo not drawn) | inactive
25 | c1ccc2c3c([nH]c2c1)CCC(N1CCOCC1)C3 (stereo not drawn) | inactive
26 | CN(C)C1CCc2[nH]c3c(Cl)cc(Cl)cc3c2C1 (stereo not drawn) | inactive
27 | CN(C)C1CCc2[nH]c3c(F)cccc3c2C1 (stereo not drawn) | inactive
28 | COc1cccc2c3c([nH]c12)CCC(N(C)C)C3 (stereo not drawn) | inactive

Row | Structure (SMILES) | Activity
29 | CN(C)C1CCc2[nH]c3c(-c4ccccc4)cccc3c2C1 (stereo not drawn) | Active
30 | CNC1CCc2[nH]c3cc(C)ccc3c2C1 (stereo not drawn) | Active
31 | CN(C)C1CCc2[nH]c3ccc(O)cc3c2C1 (stereo not drawn) | Active
32 | Cc1cccc2c1c1c(n2C)CCC(N(C)C)C1 (stereo not drawn) | Active
33 | Cc1cc(C)c2[nH]c3c(c2c1)CC(N(C)C)CC3 (stereo not drawn) | inactive
34 | CN(C)C1CCc2[nH]c3c(Cl)c(Cl)ccc3c2C1 (stereo not drawn) | Active
35 | Cc1ccc(Cl)c2[nH]c3c(c12)CC(N(C)C)CC3 (stereo not drawn) | Active
36 | COc1cc2[nH]c3c(c2cc1OC)CC(N(C)C)CC3 (stereo not drawn) | inactive
37 | CCc1cccc2[nH]c3c(c12)CC(N(C)C)CC3 (stereo not drawn) | Active
38 | CN(C)C1CCc2[nH]c3ccc(F)cc3c2C1 (stereo not drawn) | inactive
39 | Fc1cc(F)c2[nH]c3c(c2c1)CC(N1CCCCC1)CC3 (stereo not drawn) | inactive
40 | CN(C)C1CCc2[nH]c3c(Cl)cccc3c2C1 (stereo not drawn) | inactive
41 | CN(C)C1CCc2[nH]c3c(C(F)(F)F)cccc3c2C1 (stereo not drawn) | inactive
42 | Cc1cc2[nH]c3c(c2cc1C)CC(N(C)C)CC3 (stereo not drawn) | Active
43 | COc1cc(C(=O)OCCn2c3c(c4ccccc42)CC(N(C)C)CC3)cc(OC)c1OC (stereo not drawn) | inactive
44 | NC1CCc2[nH]c3c(F)cc(F)cc3c2C1 (stereo not drawn) | inactive
45 | CN(C)C1CCc2[nH]c3c(Br)cccc3c2C1 (stereo not drawn) | inactive
46 | CN(Cc1ccccc1)C1CCc2[nH]c3c(F)cc(F)cc3c2C1 (stereo not drawn) | inactive
47 | Cc1ccc2[nH]c3c(c2c1)CC(N(C)C)CC3 (stereo not drawn) | inactive
48 | c1ccc2c3c([nH]c2c1)CCC(N1CCCCC1)C3 (stereo not drawn) | inactive
49 | CCOC(=O)CCn1c2c(c3ccccc31)CC(N(C)C)CC2 (stereo not drawn) | inactive

tested on: Mus musculus; test: Antidepressant activity in Swiss-Webster mouse assessed as prevention of reserpine-induced ptosis at 30 to 50 mg/kg, ip; format: functional, organism-based

Row | Structure (SMILES) | Activity
50 | CN(C)C1CCc2[nH]c3c(F)cc(F)cc3c2C1 (stereo not drawn) [FLUCINDOLE] | inactive

tested on: Mus musculus; test: Antidepressant activity in Swiss-Webster mouse assessed as prevention of reserpine-induced ptosis at 1 to 50 mg/kg, ip; format: functional, organism-based
Summary of the method: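 Male Swiss-Webster mice (18-24 g) given test compounds intraperitoneally at 50, 30, 10, 1 and 0.5 mg/kg (free base), then scored for reserpine-induced ptosis. Active means a statistically significant decrease in ptosis (p < 0.05, two-tailed).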

Row | Structure (SMILES) | Activity
51 | CN(C)CCCN1c2ccccc2Sc2ccc(Cl)cc21 [CHLORPROMAZINE] | inactive

tested on: Mus musculus; test: Antidepressant activity in Swiss-Webster mouse assessed as prevention of reserpine-induced ptosis at 30 mg/kg, ip; format: functional, organism-based; design: dose 30 mg/kg

Row | Structure (SMILES) | Activity
52 | COc1ccc(Cl)c2c3c([nH]c12)CCC(N(C)C)C3 (stereo not drawn) | Active
53 | CCn1c2c(c3ccccc31)CC(N(C)C)CC2 (stereo not drawn) | Active
54 | NC1CCc2[nH]c3ccccc3c2C1 (stereo not drawn) | Active
55 | Cc1cc(Cl)cc2[nH]c3c(c12)CC(N(C)C)CC3 (stereo not drawn) | Active
56 | CCOC(=O)c1cccc2[nH]c3c(c12)CC(N(C)C)CC3 (stereo not drawn) | Active
57 | CNC1CCc2[nH]c3ccccc3c2C1 (stereo not drawn) | Active
58 | CN(C)C1CCc2[nH]c3c(F)cc(F)cc3c2C1 (stereo not drawn) [FLUCINDOLE] | inactive
59 | COc1ccc2c3c([nH]c2c1)CCC(N(C)C)C3 (stereo not drawn) | Active
60 | Cc1ccc(C)c2c3c([nH]c12)CCC(N(C)C)C3 (stereo not drawn) | Active
61 | CN(C)C1CCc2[nH]c3cccc(C(F)(F)F)c3c2C1 (stereo not drawn) | Active

tested on: Rattus norvegicus; test: Antipsychotic activity in Sprague-Dawley rat assessed as prevention of d-amphetamine-induced stereotyped behavior at 32 mg/kg, po measured for 1 min after 90, 100, and 110 mins injection of amphetamine; format: functional, organism-based; design: dose 32 mg/kg; summary of the method: as §1

Row | Structure (SMILES) | Activity
62 | CN(C)CCCN1c2ccccc2CCc2ccccc21 | inactive
63 | Cc1cccc2[nH]c3c(c12)CC(N(C)C)CC3 (stereo not drawn) | inactive

tested on: Mus musculus; test: Antidepressant activity in Swiss-Webster mouse assessed as prevention of reserpine-induced ptosis at 10 mg/kg, ip; format: functional, organism-based; design: dose 10 mg/kg

Row | Structure (SMILES) | Activity
64 | CC(=O)NC1CCc2[nH]c3ccccc3c2C1 (stereo not drawn) | inactive
65 | CN(C)C1CCc2[nH]c3cccc(F)c3c2C1 (stereo not drawn) | Active
66 | CCNC1CCc2[nH]c3ccccc3c2C1 (stereo not drawn) | inactive
67 | CCCCNC1CCc2[nH]c3ccccc3c2C1 (stereo not drawn) | inactive
68 | CN(C)CCn1c2c(c3ccccc31)CC(N(C)C)CC2 (stereo not drawn) | inactive
69 | CCCc1cccc2c3c([nH]c12)CCC(N(C)C)C3 (stereo not drawn) | Active
70 | Cc1cccc2[nH]c3c(c12)CC(N(C)C)CC3 (stereo not drawn) | Active
71 | CCCNC1CCc2[nH]c3ccccc3c2C1 (stereo not drawn) | inactive
72 | Cc1ccc2c3c([nH]c2c1)CCC(N(C)C)C3 (stereo not drawn) | Active
73 | CNC1CCc2[nH]c3cccc(C)c3c2C1 (stereo not drawn) | Active
74 | CCc1cccc2c3c([nH]c12)CCC(N(C)C)C3 (stereo not drawn) | Active
75 | CN(C)C1CCc2[nH]c3ccccc3c2C1 (stereo not drawn) [CYCLINDOLE] | Active
76 | CN(C)C1CCc2c(c3ccccc3n2Cc2ccccc2)C1 (stereo not drawn) | inactive
77 | CN(C)C1CCc2c(c3ccccc3n2Cc2ccc(Cl)cc2)C1 (stereo not drawn) | inactive
78 | CCOC(=O)Cn1c2c(c3ccccc31)CC(N(C)C)CC2 (stereo not drawn) | Active
79 | CN(C)CCCn1c2c(c3ccccc31)CC(N(C)C)CC2 (stereo not drawn) | inactive
80 | Cc1ccc(F)c2[nH]c3c(c12)CC(N(C)C)CC3 (stereo not drawn) | Active
81 | COc1ccc2[nH]c3c(c2c1)CC(N(C)C)CC3 (stereo not drawn) | inactive
82 | CN(C)C1CCc2c(c3ccccc3n2C)C1 (stereo not drawn) | inactive
83 | Cc1cc(Cl)c2c3c([nH]c2c1)CCC(N(C)C)C3 (stereo not drawn) | Active
